Columns and labels:
[1] = Selectivity index, ratio of CC50 for human MT4 cells to IC50 for wild type HIV1 3B; format: functional
[2] = test system: Human immunodeficiency virus 1; test: Antiviral activity against wild type HIV1 3B infected in human MT4 cells assessed as inhibition of virus-induced cytopathogenicity after 5 days by MTT assay; format: functional, organism-based; conditions: Human immunodeficiency virus 1, 3B, MT4, 120 h
Method in brief: (§1)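 MT-4 cells in exponential growth were pelleted (5 min, 220 g) and resuspended at 6×10^5 cells/mL. They were infected at the start with 100-300 CCID50 of virus stock and exposed to serial 5-fold compound dilutions in triplicate wells. Viability was read by MTT at 540 and 690 nm after 5 days, using the median OD of three wells. EC50 is the concentration giving 50% protection from viral cytopathic effect.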

[3] = Cytotoxicity against human MT4 cells after 5 days by MTT assay; format: cell-based
Method in brief: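 Mock-infected MT-4 cells received culture medium in place of virus, at 6×10^5 cells/mL, run in parallel triplicate wells with serial 5-fold compound dilutions. After 5 days, MTT reduction was read at 540 and 690 nm, using the median OD of three wells. CC50 is the concentration lowering OD540 of the mock-infected control by 50%.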

[4] = test system: Human immunodeficiency virus 1; test: Antiviral activity against HIV1 harboring reverse transcriptase K103N/Y181C mutant infected in human MT4 cells assessed as inhibition of virus-induced cytopathogenicity after 5 days by MTT assay; format: functional, organism-based; conditions: Human immunodeficiency virus 1, MT4, 120 h
Method in brief: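 MT-4 cells (6×10^5 cells/mL after spinning at 220 g for 5 min) infected with 100-300 CCID50 of the double RT mutant strain derived from wild-type LAI. Serial 5-fold compound dilutions tested in triplicate alongside mock-infected wells. Viability read by MTT at 540 and 690 nm on day 5, using the median OD of three wells. IC50 is the concentration giving 50% protection from viral cytopathic effect.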

[5] = test system: Human immunodeficiency virus 2; test: Antiviral activity against HIV2 ROD infected in human MT4 cells assessed as inhibition of virus-induced cytopathogenicity after 5 days by MTT assay; format: functional, organism-based; conditions: Human immunodeficiency virus 2, ISOLATE ROD, MT4, 120 h; method in brief: as §1
[6] = test system: Human immunodeficiency virus 1; test: Ratio of zidovudine IC50 to compound IC50 for wild type HIV1 3B; format: functional
[7] = Ratio of compound selectivity index to zidovudine selectivity index for human MT4 cells

Structure (SMILES) | Ratio CC50/IC50 [1] | IC50 [2] [µM] | CC50 at 120 h [3] [µM] | IC50 [4] [µM] | IC50 [5] [µM] | Ratio IC50 [6] | ratio of compound SI to zidovudine SI [7]
CNC(c1ccnc(Nc2ccc(C#N)cc2)n1)c1ccccc1Cl (stereo not given) | 571 | 0.063 | 36.1 | > 36.1 | > 6.09 |  | 
CCNC(c1ccnc(Nc2ccc(C#N)cc2)n1)c1ccccc1Cl (stereo not given) | 113 | 0.35 | 39.4 | > 39.4 | > 39.4 |  | 
CC(C)Nc1cccnc1N1CCN(C(=O)c2cc3cc(NS(C)(=O)=O)ccc3[nH]2)CC1 [DELAVIRDINE] | >54 | 0.81 | 43.8 |  |  |  | 
CCCNC(c1ccnc(Nc2ccc(C#N)cc2)n1)c1ccccc1Cl (stereo not given) | 1422 | 0.048 | 68.5 | > 68.5 | > 68.5 |  | 
CNC(c1ccc(C#N)cc1)c1ccnc(Nc2ccc(C#N)cc2)n1 (stereo not given) | 12 | 15.2 | 189 | > 189 | > 189 |  | 
N#Cc1ccc(Nc2nccc(C(NC3CC3)c3ccc(C#N)cc3)n2)cc1 (stereo not given) | <1 | > 34.7 | 34.7 | > 34.7 | > 34.7 |  | 
N#C/C=C/c1ccc(C(NC2CC2)c2ccnc(Nc3ccc(C#N)cc3)n2)cc1 (stereo not given) | 287 | 0.196 | 56.1 | > 56.1 | > 56.1 |  | 
CCCNC(c1ccc(/C=C/C#N)cc1)c1ccnc(Nc2ccc(C#N)cc2)n1 (stereo not given) | 319 | 0.107 | 34 | > 37.3 | > 37.3 |  | 
CC(O)CNC(c1ccnc(Nc2ccc(C#N)cc2)n1)c1ccccc1Cl (stereo not given) | 105 | 0.33 | 34.7 | > 34.7 | > 34.7 |  | 
CC(C)NC(c1ccc(C#N)cc1)c1ccnc(Nc2ccc(C#N)cc2)n1 (stereo not given) |  | > 69.2 | 69.2 | > 69.2 | > 69.2 |  | 
Cc1cn([C@H]2C[C@H](N=[N+]=[N-])[C@@H](CO)O2)c(=O)[nH]c1=O [ZIDOVUDINE] | >14124 | 0.0066 | > 93.5 | 0.0077 | 0.0017 |  | 
N#Cc1ccc(Nc2nccc(C(NC3CC3)c3ccccc3Cl)n2)cc1 (stereo not given) | 317 | 0.12 | 37.9 | > 37.9 | > 37.9 |  | 
CC(C)NC(c1ccnc(Nc2ccc(C#N)cc2)n1)c1ccccc1Cl (stereo not given) | 879 | 0.04 | 35.5 | > 35.5 | > 35.5 |  | 
CCCNC(c1ccc(C#N)cc1)c1ccnc(Nc2ccc(C#N)cc2)n1 (stereo not given) | <=4 | ≥ 9.45 | 34.9 | > 34.9 | > 34.9 |  | 
Nc1ccn([C@@H]2CS[C@H](CO)O2)c(=O)n1 [LAMIVUDINE] | >22 | 3.89 | > 87.2 |  | 15.5 |  | 
Cc1ccnc2c1NC(=O)c1cccnc1N2C1CC1 [NEVIRAPINE] | >148 | 0.101 | > 15 | 0.9 |  |  | 
CC(C)NC(c1ccc(/C=C/C#N)cc1)c1ccnc(Nc2ccc(C#N)cc2)n1 (stereo not given) | 405 | 0.08 | 32.3 | > 32.3 | > 32.3 |  | 
CCNC(c1ccc(/C=C/C#N)cc1)c1ccnc(Nc2ccc(C#N)cc2)n1 (stereo not given) | 194 | 0.192 | 37.3 | > 37.3 | > 37.3 |  | 
CNC(c1ccc(/C=C/C#N)cc1)c1ccnc(Nc2ccc(C#N)cc2)n1 (stereo not given) | 385 | 0.108 | 41.4 | > 41.4 | > 41.4 |  | 
CCNC(c1ccc(C#N)cc1)c1ccnc(Nc2ccc(C#N)cc2)n1 (stereo not given) | 7 | 21.1 | 158 | > 158 | > 158 |  | 
N#Cc1ccc(Nc2nccc(C(NN)c3ccc(C#N)cc3)n2)cc1 (stereo not given) | 172 | 0.234 | 40.2 | 5.95 | 2.92 |  | 
O=C1Nc2ccc(Cl)cc2[C@@](C#CC2CC2)(C(F)(F)F)O1 [EFAVIRENZ] | >280 | 0.0226 |  | 0.16 |  |  | 
CC(O)CNC(c1ccc(C#N)cc1)c1ccnc(Nc2ccc(C#N)cc2)n1 (stereo not given) | >3 | 23.9 | > 65 | > 65 | > 65 |  | 
N#C/C=C/c1ccc(C(NN)c2ccnc(Nc3ccc(C#N)cc3)n2)cc1 (stereo not given) | 106367 | 0.00175 | 186 | 5.33 | 5.05 | 4 | 7
